This note sets out measurements from PMC9884087 (Journal of Medicinal Chemistry, 2023).

In series [1] the test system is panel of 35 known-liability targets including GPCRs and ion channels. Description: Known-liability off-target panel. As to conditions: 300 kinases at 1 μM and 35 known-liability targets at 10 μM.
A short description of series [2]: Mouse pharmacokinetic study. It is filed as in vivo. The settings on record: for clearance: female, Balb/c, mouse, plasma, iv. Put shortly:
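Female Balb/c mice received test compound i.v. plus p.o., either 1 and 50 mg/kg or 2 and 12.5 mg/kg (n = 3 mice per route). Some arms were pretreated with 1-aminobenzotriazole (50 mg/kg p.o., 2 h before dosing) as a cytochrome P450 inhibitor; others had none. Blood concentration–time profiles were obtained.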

Series [3] can be described thus: Mouse preliminary tolerability study. It is filed as in vivo. Put shortly: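 Dosing was oral, twice daily, for 5 days. Recorded: mortality, clinical observations (e.g. temperature to touch, posture, gait, activity), body weight and weight gain, food consumption, and gross pathology.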
Another series deals with TcCYP51 (Trypanosoma cruzi, UniProt Q7Z1V1). Description: Fluorescence-based Trypanosoma cruzi CYP51 inhibition assay. Format: biochemical. As to conditions: concentrations up to and including 100 μM.
Chain of TcCYP51 (Q7Z1V1 whole entry): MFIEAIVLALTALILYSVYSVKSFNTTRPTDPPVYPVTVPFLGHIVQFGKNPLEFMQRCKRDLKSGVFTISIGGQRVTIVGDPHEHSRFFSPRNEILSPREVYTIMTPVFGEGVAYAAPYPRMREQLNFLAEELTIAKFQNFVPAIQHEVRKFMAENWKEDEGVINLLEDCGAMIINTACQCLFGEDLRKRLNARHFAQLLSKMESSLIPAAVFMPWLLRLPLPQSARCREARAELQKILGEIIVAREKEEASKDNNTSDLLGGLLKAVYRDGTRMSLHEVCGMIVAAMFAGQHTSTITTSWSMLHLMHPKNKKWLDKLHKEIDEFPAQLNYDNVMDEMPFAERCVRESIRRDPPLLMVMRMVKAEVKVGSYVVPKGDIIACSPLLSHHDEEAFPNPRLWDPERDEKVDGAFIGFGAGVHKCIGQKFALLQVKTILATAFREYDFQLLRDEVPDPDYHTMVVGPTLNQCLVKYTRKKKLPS
The nature of a further series: Mouse cassette dosing PK. It is filed as in vivo. The settings on record: male, ICR, plasma, iv, 0.1 mg/kg.
Series [4] relates to T. cruzi strain (CL Brener). Description: In vivo efficacy, bioluminescent acute T. cruzi infection in BALB/c mice. Also on record: species or system Trypanosoma cruzi. As to conditions: 50 mg/kg BID p.o. 5 days. In outline:
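Female BALB/c mice, 7–8 weeks old, housed specific-pathogen-free, infected i.p. with 1 × 10³ CL Brener trypomastigotes from SCID mouse blood. The parasites constitutively express the red-shifted luciferase PpyRE9h. From day 14 post-infection (acute peak), mice (n = 3) received test compound orally at 50 mg/kg twice daily for 5 days. Parasite burden was tracked by in vivo bioluminescence imaging against untreated controls through day 18, with animals observed for adverse effects.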

Where [5] appears, read: single p.o. dose 50 mg/kg, no ABT, 50 mg/kg.

Structures are written as SMILES.

On to `CC(C)(Nc1nc(-c2ccccn2)nc2ccccc12)c1ccccn1` [Compound 54, 2-(Pyridin-2-yl)-N-(2-(pyridin-2-yl)propan-2-yl)quinazolin-4-amine], for which, in series [1], the off-target activity result was “no known off-target activity with the exception of 5HT-1A antagonism”. In series [2] (1 mg/kg), this compound gave a clearance of 12.4 mL/min/kg. The “tolerability (single p.o. dose)” value in series [2] (setting [5]) was “No adverse reactions or compound-related side effects were observed”. For the same compound, the “tolerability (5 days BID p.o.)” value in series [3] (healthy mice, 10, 50, 100 mg/kg BID p.o., 5 days) is recorded as “poor”.
Consider `Fc1ccc(C2CCN(c3nc(-c4ccccn4)nc4ccccc34)C2)cc1` (stereo not shown) [Compound 83, 4-[3-(4-Fluorophenyl)pyrrolidin-1-yl]-2-(pyridin-2-yl)quinazoline], for which the TcCYP51 inhibitory activity result on TcCYP51 is “no inhibitory activity”.
On to `c1ccc(-c2nc(N3CCC(c4ccccn4)C3)c3ccccc3n2)nc1` (stereo not shown) [Compound 85, 2-(pyridin-2-yl)-4-(3-(pyridin-2-yl)pyrrolidin-1-yl)quinazoline], for which the clearance was 4.9 mL/min/kg in series [2] (2 mg/kg) and 38.5 mL/min/kg in “Mouse cassette dosing PK”. Further, the “tolerability (single p.o. dose)” value is on record as “adverse tolerability events were observed after the single dose” in series [2] (single dose 12.5 mg/kg p.o. with ABT 50 mg/kg p.o. 2 h prior); “poor” in series [2] (single dose 12.5 mg/kg p.o. with ABT 50 mg/kg p.o. 2 h prior, listed as 85 + ABT); “no adverse issues were noted” in series [2] (setting [5]). In addition, the “no-observed-adverse-effect-level (NOAEL)” value in series [3] (BID p.o. 5 days, female mice) is 100 mg/kg/dose (BID). For the same compound, the multiday tolerability observations entry in series [3] (female Balb/c mice, 10, 50, 100 mg/kg/dose BID p.o. up to 5 days, 1 animal/group) is listed as “well tolerated”. Moreover, the “adverse effects during treatment of infected mice” value in series [4] is “no adverse effects were observed”.

What is called clearance is a measure of how efficiently the substance is removed, as volume per time. High values mean efficient removal, low ones inefficient removal.
